ChEMBL document CHEMBL3526127, “Absorption, elimination, and metabolism of CS-1036, a novel α-amylase inhibitor in rats and monkeys, and the relationship between gastrointestinal distribution and suppression of glucose absorption” (Drug Metab Dispos, 2013)

Experiments:
Conditions in all cases: in vivo
[1] = Drug excretion in bile duct cannulated F344 rat bile at 1 mg/kg, po administered as single dose after 0 to 48 hrs by scintillation counting method; assay type: ADME, organism-based; parameters: dose 1 mg/kg, route oral
How it was run: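 Common bile duct was cannulated under diethyl ether in fasted F344 rats. After recovery, [14C]-labelled drug (1 mg/kg, 41.9 µCi/kg) was given iv via tail vein or by oral gavage (n = 4). Rats were held in Bollman cages and bile was collected at 4°C over 0–48 h intervals. Bile was counted by liquid scintillation; % of dose.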

[2] = test system: Cynomolgus monkey; assay: Drug excretion in cynomolgus monkey assessed as drug level found during cage washing at 3 mg/kg, iv administered as single dose after 0 to 48 hrs by scintillation counting method; assay type: ADME, organism-based, Macaca fascicularis; parameters: dose 3 mg/kg, route intravenous
How it was run: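 Fasted cynomolgus monkeys (n = 4) received [14C]-labelled drug at 3 mg/kg, iv via saphenous vein (191 µCi/kg) or orally by stomach catheter (156.5 µCi/kg). Urine, feces and water cage-wash were collected to 336 h. Samples were counted by liquid scintillation; feces were homogenized in 4-fold water. Results are % of dose, mean ± S.D.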

[3] = Tmax in F344 rat at 0.3 mg/kg, po administered as single dose by LC-MS/MS method; assay type: ADME, organism-based; parameters: dose 0.3 mg/kg, route oral
How it was run: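 Male F344 rats (146–185 g) and male cynomolgus monkeys (3.48–4.29 kg), n = 4 each, fasted overnight, received single iv or oral doses of 0.3, 1.0, 3.0 or 10.0 mg/kg. Monkeys had 2-week washouts between doses. Plasma was sampled to 48 h and assayed by LC-MS/MS with deuterated internal standard. Noncompartmental analysis: tmax observed; t1/2 by regression on ≥3 terminal log points; Vss = dose·AUMC/(AUC0–inf)²; Foral = oral/iv AUC0–inf at the same dose.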

SMILES: C[C@H]1O[C@@H](O[C@H]2[C@H](O)[C@@H](O)[C@@H](O[14C@H]3[14C@H](O)[14CH2]N[14C@@H]3[14CH2]O)O[C@@H]2CO)[C@H](O)[C@@H](O)[C@@H]1O
- Drug excretion [1]: 0.59%
- Drug excretion [2]: 13.7%

SMILES: C[C@H]1O[C@@H](O[C@H]2[C@H](O)[C@@H](O)[C@@H](O[C@H]3[C@H](O)CN[C@@H]3CO)O[C@@H]2CO)[C@H](O)[C@@H](O)[C@@H]1O
- Tmax [3]: 30 min
